How the values were obtained:
Spleen [1] = assay: Drug uptake in ICR mouse spleen at 370 kBq/100 ul, iv at 2 mins by gamma-counting analysis; assay type: ADME, organism-based; details: in vivo
In short: (§1)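 Male ICR mice (5 weeks, about 20 g) got 18F tracer in saline (370 KBq per 100 μL) via tail vein; n = 5 per time point, killed at 2, 10, 30, 60 min. Organs weighed and γ-counted; percent dose per gram wet tissue from comparison with diluted injectate aliquots.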

Bone [2] = assay: Drug uptake in ICR mouse bone at 370 kBq/100 ul, iv at 2 mins by gamma-counting analysis; assay type: ADME, organism-based, Bone element; details: in vivo; in short: as §1
Brain [3] = assay: Drug uptake in ICR mouse brain at 370 kBq/100 ul, iv at 60 mins by gamma-counting analysis; assay type: ADME, organism-based; details: in vivo, 1 h; in short: as §1
Blood [4] = assay: Drug uptake in ICR mouse blood at 370 kBq/100 ul, iv at 2 mins by gamma-counting analysis; assay type: ADME, organism-based; details: in vivo; in short: as §1
Brain [5] = assay: Drug uptake in ICR mouse brain at 370 kBq/100 ul, iv at 10 mins by gamma-counting analysis; assay type: ADME, organism-based; details: in vivo; in short: as §1
Lung [6] = assay: Drug uptake in ICR mouse lung at 370 kBq/100 ul, iv at 2 mins by gamma-counting analysis; assay type: ADME, organism-based; details: in vivo; in short: as §1
Brain [7] = assay: Drug uptake in ICR mouse brain at 370 kBq/100 ul, iv at 30 mins by gamma-counting analysis; assay type: ADME, organism-based; details: in vivo, 0.5 h; in short: as §1
Bone [8] = assay: Drug uptake in ICR mouse bone at 370 kBq/100 ul, iv at 10 mins by gamma-counting analysis; assay type: ADME, organism-based, Bone element; details: in vivo; in short: as §1
Blood [9] = assay: Drug uptake in ICR mouse blood at 370 kBq/100 ul, iv at 10 mins by gamma-counting analysis; assay type: ADME, organism-based; details: in vivo; in short: as §1
Bone [10] = assay: Drug uptake in ICR mouse bone at 370 kBq/100 ul, iv at 60 mins by gamma-counting analysis; assay type: ADME, organism-based, Bone element; details: in vivo, 1 h; in short: as §1
Heart [11] = assay: Drug uptake in ICR mouse heart at 370 kBq/100 ul, iv at 10 mins by gamma-counting analysis; assay type: ADME, organism-based; details: in vivo; in short: as §1
Stomach [12] = assay: Drug uptake in ICR mouse stomach assessed per organ at 370 kBq/100 ul, iv at 60 mins by gamma-counting analysis; assay type: ADME, organism-based; details: in vivo, 1 h
In short: (§2)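 Normal male ICR mice (5 weeks, about 20 g) received the ¹⁸F tracer in saline (370 KBq per 100 μL) by tail-vein injection. Groups of n = 5 were killed at 2, 10, 30 and 60 min. Organs were removed, weighed and γ-counted against diluted aliquots of the injectate, giving % dose per gram. Stomach and intestine were expressed per organ. The brain ratio is 2 min/60 min uptake. Values are mean ± SD.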

Brain [13] = assay: Drug uptake in wild type C57BL6 mouse brain at 370 KBq/100 ul after 1 hr by autoradiographic analysis; assay type: ADME, tissue-based; details: in vitro
In short: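 Paraffin brain sections from 12-month-old male control C57BL6 mice were deparaffinized through xylene and graded ethanol, then held in PBS (0.2 M, pH 7.4) for 30 min. They were incubated with the ¹⁸F tracer (370 KBq per 100 μL) for 1 h at room temperature. Sections were washed in 40% EtOH, rinsed with water for 1 min, dried, and exposed to a phosphor plate for 2 h. The same sections were then stained with thioflavin S.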

Spleen [14] = assay: Drug uptake in ICR mouse spleen at 370 kBq/100 ul, iv at 30 mins by gamma-counting analysis; assay type: ADME, organism-based; details: in vivo, 0.5 h; in short: as §1
Brain [15] = assay: Drug uptake in ICR mouse brain at 370 kBq/100 ul, iv at 2 mins by gamma-counting analysis; assay type: ADME, organism-based; details: in vivo; in short: as §1
Spleen [16] = assay: Drug uptake in ICR mouse spleen at 370 kBq/100 ul, iv at 10 mins by gamma-counting analysis; assay type: ADME, organism-based; details: in vivo; in short: as §1
Intestine [17] = assay: Drug uptake in ICR mouse intestine assessed per organ at 370 kBq/100 ul, iv at 60 mins by gamma-counting analysis; assay type: ADME, organism-based; details: in vivo, 1 h
In short: (§3)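 Male ICR mice (5 weeks, about 20 g) got 18F tracer in saline (370 KBq per 100 μL) via tail vein; n = 5 per time point, killed at 2, 10, 30, 60 min. Organs removed and γ-counted against diluted injectate; expressed as % injected dose per organ.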

Stomach [18] = assay: Drug uptake in ICR mouse stomach assessed per organ at 370 kBq/100 ul, iv at 10 mins by gamma-counting analysis; assay type: ADME, organism-based; details: in vivo; in short: as §3
Lung [19] = assay: Drug uptake in ICR mouse lung at 370 kBq/100 ul, iv at 10 mins by gamma-counting analysis; assay type: ADME, organism-based; details: in vivo; in short: as §1
[20] = Displacement of [125I]-IMPY from amyloid beta (1 to 42) fibrils after 2 hrs by gamma-counting analysis
In short: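 Competition binding with aggregated Aβ1-42 fibrils and [125I]IMPY (60000−100000 cpm/100 μL) in 0.05% BSA (1 mL total); inhibitors 10⁻⁴−10^−8.5 M in ethanol. Incubated 37 °C for 2 h, then GF/B vacuum filtration with PBS (0.02 M, pH 7.4) washes and γ counting. Three repeats; IC50 converted to Ki by Cheng−Prusoff.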

Intestine [21] = assay: Drug uptake in ICR mouse intestine assessed per organ at 370 kBq/100 ul, iv at 30 mins by gamma-counting analysis; assay type: ADME, organism-based; details: in vivo, 0.5 h; in short: as §3
Blood [22] = assay: Drug uptake in ICR mouse blood at 370 kBq/100 ul, iv at 60 mins by gamma-counting analysis; assay type: ADME, organism-based; details: in vivo, 1 h; in short: as §1
Brain [23] = assay: Ratio of drug uptake in brain at 2 mins to drug uptake in brain at 60 mins in ICR mouse at 370 KBq/100 ul, iv; assay type: ADME, organism-based; details: in vivo; in short: as §2
Heart [24] = assay: Drug uptake in ICR mouse heart at 370 kBq/100 ul, iv at 30 mins by gamma-counting analysis; assay type: ADME, organism-based; details: in vivo, 0.5 h; in short: as §1
Lung [25] = assay: Drug uptake in ICR mouse lung at 370 kBq/100 ul, iv at 60 mins by gamma-counting analysis; assay type: ADME, organism-based; details: in vivo, 1 h; in short: as §1
Spleen [26] = assay: Drug uptake in ICR mouse spleen at 370 kBq/100 ul, iv at 60 mins by gamma-counting analysis; assay type: ADME, organism-based; details: in vivo, 1 h; in short: as §1
Bone [27] = assay: Drug uptake in ICR mouse bone at 370 kBq/100 ul, iv at 30 mins by gamma-counting analysis; assay type: ADME, organism-based, Bone element; details: in vivo, 0.5 h; in short: as §1
Heart [28] = assay: Drug uptake in ICR mouse heart at 370 kBq/100 ul, iv at 60 mins by gamma-counting analysis; assay type: ADME, organism-based; details: in vivo, 1 h; in short: as §1
Kidney [29] = assay: Drug uptake in ICR mouse kidney at 370 kBq/100 ul, iv at 10 mins by gamma-counting analysis; assay type: ADME, organism-based; details: in vivo; in short: as §1
Liver [30] = assay: Drug uptake in ICR mouse liver at 370 kBq/100 ul, iv at 2 mins by gamma-counting analysis; assay type: ADME, organism-based; details: in vivo; in short: as §1
[31] = n-Octanol-PBS buffer partition coefficient, log D of the compound at 1.5 MBq after 3 mins at pH 7.4; assay type: physicochemical
In short: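 The tracer was partitioned between n-octanol and PBS by vortexing for 3 min at room temperature, then centrifuged for 5 min at 3000 rpm. Samples of the octanol (50 μL) and aqueous (500 μL) layers were counted. log D is the log of the octanol/PBS counts-per-gram ratio. The octanol layer was repartitioned until values were consistent. Measured in triplicate and repeated three times.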

Kidney [32] = assay: Drug uptake in ICR mouse kidney at 370 kBq/100 ul, iv at 60 mins by gamma-counting analysis; assay type: ADME, organism-based; details: in vivo, 1 h; in short: as §1
Lung [33] = assay: Drug uptake in ICR mouse lung at 370 kBq/100 ul, iv at 30 mins by gamma-counting analysis; assay type: ADME, organism-based; details: in vivo, 0.5 h; in short: as §1
Stomach [34] = assay: Drug uptake in ICR mouse stomach assessed per organ at 370 kBq/100 ul, iv at 2 mins by gamma-counting analysis; assay type: ADME, organism-based; details: in vivo; in short: as §3
Kidney [35] = assay: Drug uptake in ICR mouse kidney at 370 kBq/100 ul, iv at 30 mins by gamma-counting analysis; assay type: ADME, organism-based; details: in vivo, 0.5 h; in short: as §1
Liver [36] = assay: Drug uptake in ICR mouse liver at 370 kBq/100 ul, iv at 30 mins by gamma-counting analysis; assay type: ADME, organism-based; details: in vivo, 0.5 h; in short: as §1
Stomach [37] = assay: Drug uptake in ICR mouse stomach assessed per organ at 370 kBq/100 ul, iv at 30 mins by gamma-counting analysis; assay type: ADME, organism-based; details: in vivo, 0.5 h; in short: as §3
Intestine [38] = assay: Drug uptake in ICR mouse intestine assessed per organ at 370 kBq/100 ul, iv at 2 mins by gamma-counting analysis; assay type: ADME, organism-based; details: in vivo; in short: as §3
Heart [39] = assay: Drug uptake in ICR mouse heart at 370 kBq/100 ul, iv at 2 mins by gamma-counting analysis; assay type: ADME, organism-based; details: in vivo; in short: as §1
Blood [40] = assay: Drug uptake in ICR mouse blood at 370 kBq/100 ul, iv at 30 mins by gamma-counting analysis; assay type: ADME, organism-based; details: in vivo, 0.5 h; in short: as §1
Liver [41] = assay: Drug uptake in ICR mouse liver at 370 kBq/100 ul, iv at 60 mins by gamma-counting analysis; assay type: ADME, organism-based; details: in vivo, 1 h; in short: as §1
Liver [42] = assay: Drug uptake in ICR mouse liver at 370 kBq/100 ul, iv at 10 mins by gamma-counting analysis; assay type: ADME, organism-based; details: in vivo; in short: as §1
Kidney [43] = assay: Drug uptake in ICR mouse kidney at 370 kBq/100 ul, iv at 2 mins by gamma-counting analysis; assay type: ADME, organism-based; details: in vivo; in short: as §1
Intestine [44] = assay: Drug uptake in ICR mouse intestine assessed per organ at 370 kBq/100 ul, iv at 10 mins by gamma-counting analysis; assay type: ADME, organism-based; details: in vivo; in short: as §3

CN(C)c1ccc(-c2nc3cc(OCC[18F])ccc3o2)cn1
Drug uptake (Spleen [1]): 3.22 % ID/g | Drug uptake (Bone [2]): 2.08 % ID/g | Drug uptake (Brain [3]): 1.47 % ID/g | Drug uptake (Blood [4]): 3.57 % ID/g | Drug uptake (Brain [5]): 3.41 % ID/g | Drug uptake (Lung [6]): 5.53 % ID/g | Drug uptake (Brain [7]): 1.76 % ID/g | Drug uptake (Bone [8]): 1.27 % ID/g | Drug uptake (Blood [9]): 2.05 % ID/g | Drug uptake (Bone [10]): 1.88 % ID/g | Drug uptake (Heart [11]): 2.44 % ID/g | Drug uptake (Stomach [12]): 2.79 %ID | Drug uptake (Brain [13]): Not Active | Drug uptake (Spleen [14]): 1.6 % ID/g | Drug uptake (Brain [15]): 7.27 % ID/g | Drug uptake (Spleen [16]): 2.02 % ID/g | Drug uptake (Intestine [17]): 37.02 %ID | Drug uptake (Stomach [18]): 2.55 %ID | Drug uptake (Lung [19]): 2.58 % ID/g | Ki [20]: 2.7 nM | Drug uptake (Intestine [21]): 38.88 %ID | Drug uptake (Blood [22]): 2.06 % ID/g | Ratio (Brain [23]): 4.95 | Drug uptake (Heart [24]): 1.83 % ID/g | Drug uptake (Lung [25]): 1.79 % ID/g | Drug uptake (Spleen [26]): 1.32 % ID/g | Drug uptake (Bone [27]): 1.56 % ID/g | Drug uptake (Heart [28]): 1.93 % ID/g | Drug uptake (Kidney [29]): 3.82 % ID/g | Drug uptake (Liver [30]): 15.7 % ID/g | logD at 0.05 h [31]: 3.53 | Drug uptake (Kidney [32]): 1.82 % ID/g | Drug uptake (Lung [33]): 1.85 % ID/g | Drug uptake (Stomach [34]): 2.44 %ID | Drug uptake (Kidney [35]): 2.44 % ID/g | Drug uptake (Liver [36]): 4.39 % ID/g | Drug uptake (Stomach [37]): 2.54 %ID | Drug uptake (Intestine [38]): 8.41 %ID | Drug uptake (Heart [39]): 5.95 % ID/g | Drug uptake (Blood [40]): 1.89 % ID/g | Drug uptake (Liver [41]): 3.19 % ID/g | Drug uptake (Liver [42]): 10.72 % ID/g | Drug uptake (Kidney [43]): 8.48 % ID/g | Drug uptake (Intestine [44]): 21.45 %ID
